Source: ChEMBL document CHEMBL3616436, “Synthesis, cytotoxicity and antimicrobial activity of thiourea derivatives incorporating 3-(trifluoromethyl)phenyl moiety” (Eur J Med Chem, 2015)
pEC50: −log10 of the molar value. ≈ marks a conversion by molar mass, not a printed value. Calls of active or inactive are those of the source. The rule behind the calls is not given here.

Key:
[1] = tested on: Staphylococcus epidermidis; assay: Ratio of ciprofloxacin MIC to compound MIC for hospital methicillin-resistant Staphylococcus epidermidis 62/04 after 18 hrs by twofold serial microdilution method; format: functional
In short: (§1)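 Ratio of MICs for ciprofloxacin and test agent, each from twofold serial broth microdilution in Mueller-Hinton broth following CLSI guidelines. DMSO stock was diluted in sterile water to 0.125–512 µg/mL, with a final inoculum of 10^5 CFU/mL.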

[2] = tested on: Staphylococcus epidermidis; assay: Antimicrobial activity against Staphylococcus epidermidis ATCC 35984 after 18 hrs by twofold serial microdilution method; format: functional; settings: ATCC 35984, 18 h
[3] = tested on: Staphylococcus epidermidis; assay: Ratio of ciprofloxacin MIC to compound MIC for hospital methicillin-resistant Staphylococcus epidermidis 24/04 after 18 hrs by twofold serial microdilution method; format: functional
Staphylococcus aureus [4] = assay: Antimicrobial activity against Staphylococcus aureus ATCC 29213 after 18 hrs by twofold serial microdilution method; format: functional; settings: ATCC 29213, 18 h
Enterococcus hirae = assay: Antimicrobial activity against Enterococcus hirae ATCC 10541 at 400 ug after 18 hrs by disc-diffusion method; format: functional; settings: ATCC 10541, 18 h, read-out: IZ
In short: (§2)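 Disc diffusion on Mueller-Hinton II agar per CLSI; 9 mm paper discs loaded with 400 µg compound from DMSO solution, dried, placed on agar; growth inhibition zone diameter read after 18 h at 35°C.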

Proteus vulgaris = assay: Antimicrobial activity against Proteus vulgaris NCTC 4635 at 400 ug after 18 hrs by disc-diffusion method; format: functional; in short: as §2
Staphylococcus aureus [5] = assay: Ratio of ciprofloxacin MIC to compound MIC for hospital methicillin-resistant Staphylococcus aureus 81/05 after 18 hrs by twofold serial microdilution method; format: functional; in short: as §1
Staphylococcus aureus [6] = assay: Antimicrobial activity against Staphylococcus aureus NCTC 4163 at 400 ug after 18 hrs by disc-diffusion method; format: functional; settings: NCTC 4163, 18 h, read-out: IZ; in short: as §2
[7] = tested on: Staphylococcus epidermidis; assay: Antimicrobial activity against Staphylococcus epidermidis ATCC 12228 at 400 ug after 18 hrs by disc-diffusion method; format: functional; settings: ATCC 12228, 18 h, read-out: IZ; in short: as §2
[8] = Cytotoxicity against bovine MDBK cells assessed as cell viability after 48 to 96 hrs by MTT assay; format: cell-based, Bos taurus; settings: cattle
[9] = tested on: Staphylococcus epidermidis; assay: Antimicrobial activity against hospital methicillin-resistant Staphylococcus epidermidis 23/04 after 18 hrs by twofold serial microdilution method; format: functional; settings: 23/04, 18 h
In short: (§3)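 Twofold serial microdilution in Mueller-Hinton broth. Compound stock was made in DMSO and diluted in sterile water. Tested range was 0.125–512 µg/mL. Final inoculum was 10^5 CFU/mL. Plates were incubated 18 h at 35 °C. MIC is the lowest concentration preventing visible growth.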

[10] = tested on: Staphylococcus epidermidis; assay: Antimicrobial activity against Staphylococcus epidermidis ATCC 35984 at 400 ug after 18 hrs by disc-diffusion method; format: functional; settings: ATCC 35984, 18 h, read-out: IZ; in short: as §2
[11] = tested on: Mycobacterium tuberculosis; assay: Antimycobacterial activity against Mycobacterium tuberculosis H37Rv ATCC 25618; format: functional
In short: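 Classical test-tube successive-dilution method in Youmans' modification of Proskauer and Beck liquid medium with 10% bovine serum. Inoculum came from 14-day cultures. DMSO stock was 10 mg/mL, diluted geometrically in medium. Tubes were incubated at 37 °C. Concentrations tested were 3.1, 6.2, 12.5, 25, 50 and 100 µg/ml. MIC is the minimum concentration inhibiting growth relative to compound-free tubes.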

[12] = tested on: Vesicular stomatitis virus; assay: Antiviral activity against Vesicular stomatitis virus ATCC VR 1540 infected in African green monkey Vero 76 cells assessed as reduction of virus-plaque formation after 2 days by crystal violet staining; format: functional, organism-based; settings: ATCC VR 1540, Vero, 48 h
[13] = tested on: Staphylococcus epidermidis; assay: Antimicrobial activity against hospital methicillin-resistant Staphylococcus epidermidis 63/04 after 18 hrs by twofold serial microdilution method; format: functional; settings: 63/04, 18 h; in short: as §3
Poliovirus 1 = assay: Antiviral activity against Poliovirus type 1 ATCC VR-1562 infected in African green monkey Vero 76 cells assessed as reduction of virus-plaque formation after 2 days by crystal violet staining; format: functional, organism-based; settings: Enterovirus C, ATCC VR-1562, Vero, 48 h
Micrococcus luteus = assay: Antimicrobial activity against Micrococcus luteus ATCC 9341 at 400 ug after 18 hrs by disc-diffusion method; format: functional; settings: ATCC 9341, 18 h, read-out: IZ; in short: as §2
[14] = tested on: Staphylococcus epidermidis; assay: Antimicrobial activity against hospital methicillin-resistant Staphylococcus epidermidis 24/04 after 18 hrs by twofold serial microdilution method; format: functional; settings: 24/04, 18 h; in short: as §3
[15] = Cytotoxicity against human MT4 cells; format: cell-based
[16] = tested on: Staphylococcus epidermidis; assay: Antimicrobial activity against hospital methicillin-resistant Staphylococcus epidermidis 151/04 after 18 hrs by twofold serial microdilution method; format: functional; settings: 151/04, 18 h; in short: as §3
Bacillus cereus = assay: Antimicrobial activity against Bacillus cereus ATCC 11778 at 400 ug after 18 hrs by disc-diffusion method; format: functional; settings: ATCC 11778, 18 h, read-out: IZ; in short: as §2
[17] = tested on: Staphylococcus epidermidis; assay: Ratio of ciprofloxacin MIC to compound MIC for hospital methicillin-resistant Staphylococcus epidermidis 31/04 after 18 hrs by twofold serial microdilution method; format: functional; in short: as §1
Staphylococcus aureus [18] = assay: Antimicrobial activity against hospital methicillin-resistant Staphylococcus aureus 53/05 after 18 hrs by twofold serial microdilution method; format: functional; settings: 53/05, 18 h; in short: as §3
Staphylococcus aureus [19] = assay: Antimicrobial activity against Staphylococcus aureus ATCC 6538 at 400 ug after 18 hrs by disc-diffusion method; format: functional; settings: ATCC 6538, 18 h, read-out: IZ; in short: as §2
Staphylococcus aureus [20] = assay: Ratio of ciprofloxacin MIC to compound MIC for hospital methicillin-resistant Staphylococcus aureus 573/11 after 18 hrs by twofold serial microdilution method; format: functional; in short: as §1
Staphylococcus aureus [21] = assay: Antimicrobial activity against Staphylococcus aureus ATCC 25923 after 18 hrs by twofold serial microdilution method; format: functional; settings: ATCC 25923, 18 h
Bacillus subtilis = assay: Antimicrobial activity against Bacillus subtilis ATCC 6633 at 400 ug after 18 hrs by disc-diffusion method; format: functional; settings: ATCC 6633, 18 h, read-out: IZ; in short: as §2
[22] = tested on: Staphylococcus epidermidis; assay: Ratio of ciprofloxacin MIC to compound MIC for hospital methicillin-resistant Staphylococcus epidermidis 76/04 after 18 hrs by twofold serial microdilution method; format: functional; in short: as §1
Staphylococcus aureus [23] = assay: Antimicrobial activity against Staphylococcus aureus NCTC 4163 after 18 hrs by twofold serial microdilution method; format: functional; settings: NCTC 4163, 18 h
Staphylococcus aureus [24] = assay: Antimicrobial activity against hospital methicillin-resistant Staphylococcus aureus 81/05 after 18 hrs by twofold serial microdilution method; format: functional; settings: 81/05, 18 h; in short: as §3
[25] = tested on: Staphylococcus epidermidis; assay: Ratio of ciprofloxacin MIC to compound MIC for hospital methicillin-resistant Staphylococcus epidermidis 63/04 after 18 hrs by twofold serial microdilution method; format: functional; in short: as §1
Staphylococcus aureus [26] = assay: Ratio of ciprofloxacin MIC to compound MIC for hospital methicillin-resistant Staphylococcus aureus 53/05 after 18 hrs by twofold serial microdilution method; format: functional; in short: as §1
Staphylococcus aureus [27] = assay: Antimicrobial activity against hospital methicillin-resistant Staphylococcus aureus 80/05 after 18 hrs by twofold serial microdilution method; format: functional; settings: 80/05, 18 h; in short: as §3

Row | Structure (SMILES) | Ratio [1] | MIC [2] [µg/mL] | Ratio [3] | MIC (Staphylococcus aureus [4]) [µg/mL] | zone of inhibition at 400 µg/disc (Enterococcus hirae) [mm] | Ratio (Staphylococcus aureus [5]) | zone of inhibition at 400 µg/disc (Staphylococcus aureus [6]) [mm] | zone of inhibition at 400 µg/disc [7] [mm] | MIC [9] [µg/mL] | zone of inhibition at 400 µg/disc [10] [mm] | MIC [11] [µg/mL] | pEC50 [12] | MIC [13] [µg/mL] | pEC50 (Poliovirus 1) | zone of inhibition at 400 µg/disc (Micrococcus luteus) [mm] | MIC [14] [µg/mL] | MIC [16] [µg/mL] | zone of inhibition at 400 µg/disc (Bacillus cereus) [mm] | Ratio [17] | MIC (Staphylococcus aureus [18]) [µg/mL] | also measured
1 | Fc1ccc(NC(=S)Nc2cccc(C(F)(F)F)c2)cc1Cl | 128 | 2 (≈ 5.73 µM) | 128 | 1 (≈ 2.87 µM) | 34 | 128 | 30 | 30 | 1 (≈ 2.87 µM) | 27 | 50 (≈ 143 µM) | < 4.70 | 0.5 (≈ 1.43 µM) | < 4.70 | 32 | 1 (≈ 2.87 µM) | 2 (≈ 5.73 µM) | 25 | 128 | 1 (≈ 2.87 µM) | zone of inhibition at 400 µg/disc (Proteus vulgaris; NCTC 4635, 18 h, read-out: IZ): 14 mm; CC50 [8]: 11 µM; CC50 [15]: 8 µM; zone of inhibition at 400 µg/disc (Staphylococcus aureus [19]): 30 mm; Ratio (Staphylococcus aureus [20]): 128; MIC (Staphylococcus aureus [21]): 1 µg/mL (≈ 2.87 µM); zone of inhibition at 400 µg/disc (Bacillus subtilis): 30 mm; Ratio [22]: 128; MIC (Staphylococcus aureus [23]): 1 µg/mL (≈ 2.87 µM); MIC (Staphylococcus aureus [24]): 0.25 µg/mL (≈ 0.717 µM); Ratio [25]: 128; Ratio (Staphylococcus aureus [26]): 128; MIC (Staphylococcus aureus [27]): 0.25 µg/mL (≈ 0.717 µM)
2 | FC(F)(F)c1cccc(NC(S)=Nc2ccc(Cl)c(Cl)c2)c1 | 128 | 1 (≈ 2.74 µM) | 128 | 0.5 (≈ 1.37 µM) | 15 | 128 | 15 | 13 | 1 (≈ 2.74 µM) | 13 | 50 (≈ 137 µM) | < 4.80 | 2 (≈ 5.48 µM) | < 4.80 | 15 | 1 (≈ 2.74 µM) | 1 (≈ 2.74 µM) | 13 | 128 | 2 (≈ 5.48 µM) | inhibition zone (IZ) (Proteus vulgaris): inactive; zone of inhibition at 400 µg/disc (Staphylococcus aureus [19]): 14 mm; Ratio (Staphylococcus aureus [20]): 128; MIC (Staphylococcus aureus [21]): 0.5 µg/mL (≈ 1.37 µM); zone of inhibition at 400 µg/disc (Bacillus subtilis): 11 mm; Ratio [22]: 128; MIC (Staphylococcus aureus [23]): 0.5 µg/mL (≈ 1.37 µM); MIC (Staphylococcus aureus [24]): 1 µg/mL (≈ 2.74 µM); Ratio [25]: 128; Ratio (Staphylococcus aureus [26]): 128; MIC (Staphylococcus aureus [27]): 2 µg/mL (≈ 5.48 µM)
3 | Fc1cccc(NC(=S)Nc2cccc(C(F)(F)F)c2)c1 | 128 | 8 (≈ 25.5 µM) | 128 | 8 (≈ 25.5 µM) | 25 | 128 | 20 | 19 | 8 (≈ 25.5 µM) | 19 | 25 (≈ 79.5 µM) | < 4.70 | 16 (≈ 50.9 µM) | < 4.70 | 23 | 8 (≈ 25.5 µM) | 16 (≈ 50.9 µM) | 18 | 128 | 4 (≈ 12.7 µM) | inhibition zone (IZ) (Proteus vulgaris): inactive; CC50 [8]: 10 µM; CC50 [15]: 20 µM; zone of inhibition at 400 µg/disc (Staphylococcus aureus [19]): 20 mm; Ratio (Staphylococcus aureus [20]): 128; MIC (Staphylococcus aureus [21]): 4 µg/mL (≈ 12.7 µM); zone of inhibition at 400 µg/disc (Bacillus subtilis): 20 mm; Ratio [22]: 128; MIC (Staphylococcus aureus [23]): 4 µg/mL (≈ 12.7 µM); MIC (Staphylococcus aureus [24]): 8 µg/mL (≈ 25.5 µM); Ratio [25]: 128; Ratio (Staphylococcus aureus [26]): 128; MIC (Staphylococcus aureus [27]): 8 µg/mL (≈ 25.5 µM)
